FLuc inh counter = counter-screen for luciferase assay inhibitors: firefly luciferase inhibition. P08659. ATPLite firefly luciferase biochemical luminescence, 10 min. inhibition, % at 10 µM. 200,000 tested, 1.5% active;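 active = inhibition above about 50% when tested at 10 µM, limit read from the data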
Target sequence (P08659 whole entry, looked up): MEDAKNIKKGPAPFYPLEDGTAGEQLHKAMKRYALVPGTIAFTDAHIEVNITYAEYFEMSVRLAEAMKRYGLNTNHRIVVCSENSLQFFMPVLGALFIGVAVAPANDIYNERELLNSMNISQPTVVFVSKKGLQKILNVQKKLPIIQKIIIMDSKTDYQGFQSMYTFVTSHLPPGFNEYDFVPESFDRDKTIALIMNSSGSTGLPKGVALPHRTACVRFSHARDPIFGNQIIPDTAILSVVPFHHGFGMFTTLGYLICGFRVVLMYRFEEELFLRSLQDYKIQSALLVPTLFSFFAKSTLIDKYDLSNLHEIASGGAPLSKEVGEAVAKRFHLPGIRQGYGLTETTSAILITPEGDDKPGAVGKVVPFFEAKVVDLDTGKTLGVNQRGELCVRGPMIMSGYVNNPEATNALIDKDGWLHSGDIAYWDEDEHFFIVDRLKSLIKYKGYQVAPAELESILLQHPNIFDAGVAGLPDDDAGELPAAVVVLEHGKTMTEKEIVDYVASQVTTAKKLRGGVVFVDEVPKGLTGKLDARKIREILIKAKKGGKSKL
PPC-1+TRAIL kill = PPC-1 cancer cell killing with TRAIL present; 220,000 tested, 0.41% active; AID 1443; PPC-1 cells + TRAIL, ATPLite viability luminescence; cell killing (% activity), % at 4 µM or 5 µM;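 active = cell killing above 50% in the first pass at 4 µM, then a duplicate retest at 5 µM averaging 50% or more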;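 note: plate controls were cells with TRAIL plus DMSO for no effect and medium-only wells lacking cells for full effect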
FLuc act counter = firefly luciferase counter-screen for stimulation assays. P08659. ATPlite luciferase biochemical, luminescence, 10 min; 0 = ATP-free wells, 1 = DMSO control. activation factor at 10 µM. 200,000 tested, under 10 active. AID 1027;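 active = luciferase activation factor, scaled between plate controls, of at least 2 with compound at 10 µM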
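Assay system: Luciferase/luciferin detection reagent, cell-free biochemical luciferase assay / Read-out: luciferase activation / Benchmarks: No-ATP low control, compound-free enzyme-plus-ATP high control / Medium: PBS buffer for ATP / Detection: luminescence measurement of luciferase light output / Schedule: 10 min at ambient temperature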
Platelet DG rel = platelet dense granule release activity. human platelet-rich plasma, SFLLRN dense granule ATP release, luminescence. inhibition, %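 (compounds screened at 7.5 µM in platelet-rich plasma)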. 300,000 tested, 0.22% active. AID 1663;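 active = mean replicate score, as percent of positive control, at or above 50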
C8 TRAIL sens = sensitizes caspase-8 expressing cells to TRAIL. NB7+C8 cells + TRAIL, ATPlite viability luminescence. inhibition (viability loss, TRAIL sensitization), % at 10 µM. 360,000 tested, 1% active. AID 624354;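 active = compounds causing at least 50% loss of cell viability in the single-dose screen, relative to plate controls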
PPC-1 tox = kills PPC-1 cells. PPC-1 viability, ATPlite luminescence, overnight. shares compounds with PPC-1+TRAIL kill. AID 1447. cytotoxicity, % at 5 µM. 1,200 tested, 50% active;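 active = reconfirmed compounds whose average cytotoxicity reaches 50% or more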;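 note: 0% = DMSO-treated cells and 100% = wells holding medium but no cells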
Numbers without * were called inactive; x = no result given. Hits are enriched below; roughly 1.6% of the tested compounds scored in any of these assays.

SMILES	FLuc inh counter	PPC-1+TRAIL kill	FLuc act counter	Platelet DG rel	C8 TRAIL sens	PPC-1 tox
CC(=O)N(c1ccccc1)c1ccccc1[N+](=O)[O-]	x	x	x	x	-8.0	x
Clc1ccc(OCc2nc3ccccc3[nH]2)cc1	69.6*	33.0	0.3	4.0	36.7	36.4
COc1ccc(-n2nc3cc(C)c(NC(C)=O)cc3n2)cc1	81.3*	64.0*	0.2	10.5	73.6*	60.2*
Oc1c(N=NC(=S)Nc2ccccc2F)c2ccccc2n1Cc1ccccc1Cl	0.0	12.6	1	4.4	18.1	x
O=C(NC(=O)c1ccccc1O)c1ccc2c(c1)CCO2	x	68.7*	x	-0.3	74.4*	67.6*
Cc1ccc(/C=N\Nc2nc3ccc(Cl)cc3[nH]2)o1	26.5	6.5	0.7	2.7	9.1	9.5
O=C(O)CCC(=O)Nc1ccc(F)cc1	-4.0	-11.2	1	3.5	10.7	-11.8
CCN(CC)CCn1nc2c3c(cccc3c1=O)-c1ccccc1-2	5.9	20.0	0.9	-0.9	12.9	18.3
Cc1nn(C)cc1/C=C/C(=O)c1cccs1	62.7*	23.4	0.4	4.2	38.3	6.1
COCCn1c(C)cc(C2=NNC(=NC3CC3)SC2)c1C	95.8*	89.2*	0	81.6*	78.3*	88.1*
CCc1nn2cc(-c3ccccc3)nc2s1	88.8*	57.6*	0.1	35.1	70.8*	56.9*
CCOC(=O)c1cccc(C(=O)Nc2nc3ccc(OC)cc3s2)n1	90.7*	68.3*	0.1	2.0	81.9*	67.3*
Cc1cc(=O)n2nc(N3CCCC(C(=O)N4CCN(c5ccccc5)CC4)C3)sc2n1 (stereo not drawn)	-4.7	0.8	1	-1.9	7.6	30.8
Oc1ccc(-c2nnc(-c3ccc(O)cc3)nn2)cc1	77.6*	53.1*	0.2	10.6	63.9*	53.9*
Cc1ccc2nc(NC(=O)c3ccco3)sc2c1	90.4*	70.2*	0.1	21.9	78.2*	64.2*
CCn1c(Cl)c(C=O)s/c1=N\S(=O)(=O)c1ccccc1	x	23.0	x	-5.2	39.3	38.2
COc1ccc(/C=C/C(=O)c2ccc(OC)cc2OC)c(OC)c1	3.2	3.3	1	2.5	4.3	x
c1ccc(COc2ccc(Oc3nc(N4CCCCC4)nc(N4CCOCC4)n3)nn2)cc1	-4.0	-5.5	1	-5.8	-14.5	x
Cc1nc2ccc(NC(=O)COc3ccccc3)cc2s1	-1.8	0.6	1	x	17.4	2.4
C=CCNC(=O)/C(=C/c1cccc([N+](=O)[O-])c1)NC(=O)c1ccccc1	-6.9	2.2	1.1	-4.3	2.6	5.8
Nc1nc2ccccc2n1C(=O)c1ccc(F)cc1	91.0*	50.5*	0.1	11.6	81.2*	49.7
CCOC(=O)c1c(C)nc2ccc(Cl)cc2c1-c1ccccc1	-5.5	12.5	1.1	17.4	3.1	x
COC(=O)c1ccc(COC(=O)C2CCN(S(=O)(=O)c3c(C)cc(C)cc3C)CC2)o1	x	x	x	x	-13.1	x
CN(C(=O)c1cccc(Nc2ccc(-c3ccc4c(c3)OCCO4)nn2)c1)C1CCCCC1	77.2*	52.6*	0.2	x	68.2*	54.8*
CCn1c(C(=O)N2CCc3ccccc3C2)cc2oc3ccccc3c21	2.6	5.2	1	-5.3	-7.5	9.1
SMILES	FLuc inh counter	PPC-1+TRAIL kill	FLuc act counter	Platelet DG rel	C8 TRAIL sens	PPC-1 tox
CC1(C)NC(C(=O)O)Cc2c1[nH]c1ccccc21 (stereo not drawn)	5.6	-3.5	0.9	-0.9	-0.8	5.7
CCc1c(C)n2nc(C)cc2[nH]c1=O	0.6	14.4	1	0.2	-19.4	11.8
Cc1cccc(C)c1NC(=O)CN(Cc1ccccc1)Cc1ccccc1	x	x	x	x	3.1	x
CCN(CC)c1ccc(NC(=S)Nc2ccc(F)cc2)cc1	0.5	16.1	1	4.5	3.5	6.5
O=c1c(-c2ccc3c(c2)OCCO3)coc2cc(O)cc(O)c12	62.4*	33.8	0.4	3.0	32.2	35.9
CN(C(=O)c1ccc2c(c1)OCO2)C1(C(=O)NC2CCCC2)CCCCC1	-5.2	5.9	1.1	x	-6.4	2.1
CC(C)(C)OC(=O)CNC(=O)c1[nH]cnc1C(=O)Nc1ccc(CNC(=O)OC(C)(C)C)cc1	x	20.7	x	2.6	39.7	x
COc1cc(C)ccc1S(=O)(=O)NC(=O)C1(C)CCN1C(=O)Cc1ccc(C(C)(C)C)cc1 (stereo not drawn)	x	x	x	x	-1.7	x
COc1ccc(-c2cc(C(=O)O)c3ccccc3n2)c(OC)c1	0.2	4.3	1	-1.4	-13.2	x
C[C@@H]1CN([C@H](C)CO)S(=O)(=O)c2ccc(C#Cc3cccc(F)c3)cc2O[C@@H]1CN(C)C(=O)CN1CCOCC1	x	x	x	x	-9.9	x
Cc1c(CN(C)C(=O)C2CCC(=O)N(Cc3ccccc3F)C2)[nH]c2ccccc12 (stereo not drawn)	x	x	x	x	-17.9	x
CCCCCCCCCCn1c2c(c(=N)c3c1CCC3)CCC2	-6.0	56.4*	1.1	2.7	78.7*	53.5*
CCOC(=O)c1ccc(-c2ccc(N3C(c4cccc(OC)c4)=Cc4ccc(F)cc4C3CC(C)=O)cc2)cc1F (stereo not drawn)	x	x	x	x	18.7	x
COc1ccc(-c2cc3ncc(-c4ccccc4)c(N)n3n2)cc1	78.7*	40.6	0.2	6.4	61.9*	51.6*
c1ccc(NN=C(c2ccccc2)c2cccs2)cc1	x	x	x	x	9.9	x
Cc1ccc(Nc2nc(Oc3ccc(OCc4ccccc4)nn3)nc(N3CCOCC3)n2)cc1	-2.9	15.8	1	-4.0	29.0	12.9
CCCCCCCCCn1c2c(c(=N)c3c1CCC3)CCCC2	-1.6	48.5	1	7.6	30.6	49.8
Cn1c(=O)c(/C=C/c2ccccc2)nc2ccccc21	36.7	6.1	0.6	9.9	30.0	x
COc1cc(/C=C(/C(=O)c2cccs2)c2nc3ccccc3[nH]2)ccc1O	35.3	17.6	0.6	4.6	25.2	13.9
O=C(COc1ccc(CNC[C@H]2O[C@@H](n3ccc(=O)[nH]c3=O)[C@H](O)[C@@H]2O)cc1)Nc1nccs1	x	x	x	x	-16.9	x
COC(=O)c1cccc(S(=O)(=O)N2CCC(n3nnc4cc(F)ccc43)CC2)c1	-0.8	9.5	1	2.5	-1.3	23.6
Cc1nc(CN2CCN(C(=O)NC3(c4ccccc4)CC3)CC2)cs1	-5.7	11.7	1.1	-36.1	4.8	-3.2
O=C(CCN1CCN(CCO)CC1)Nc1ccc(F)c(F)c1	-5.4	-1.2	1.1	0.6	-6.2	5.2
Cc1ccc2nc(Cl)c(/C=N/Nc3ccc(C(=O)O)cc3)cc2c1	x	87.5*	x	8.2	78.5*	87.4*
Cc1cc(/C=N/Nc2nc(N)ncc2[N+](=O)[O-])c(C)n1-c1ccccc1F	x	76.4*	x	28.1	x	77.4*
O=C(O)c1ccc2c3n(nc2c1)-c1ccc(Cl)cc1CO3	x	x	x	16.0	x	x
Cc1ccc(N=C/C(C(=O)C(F)(F)F)=C(\O)c2cccs2)cc1	42.6	28.9	0.6	6.0	60.9*	36.5
CC(CNC(=O)CC[C@H]1O[C@@H](n2cnc3c(NC(=O)c4ccccc4)ncnc32)[C@H](O)[C@@H]1O)c1ccccc1 (stereo partly drawn)	x	x	x	x	1.1	x
